# From ChEMBL document CHEMBL4689842, “EUbOPEN Chemogenomics Library wave 1” (2021)
# Where “and” joins values, the source holds several entries; their conditions need not be identical. Identical values can stand only once.
# Tested on: Fibroblast
# Experiment: Multiplex assay against human fibroblast
# Type: toxicity, cell-based
# Settings: 1 µM, compound concentration 1 uM
# Method in brief: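 Phenotypes for tubulin, mitochondrial mass and membrane permeability are expressed as per cents of healthy-nucleus cells. Cells were stained live at seeding with Hoechst33342, BioTracker Green Microtubule Cytoskeleton Dye, MitoTracker Red and Annexin V Alexa Fluor 680, then imaged after compound addition on a CQ1 microscope at 37°C and 5% CO2. Machine-learning gating in CellPathfinder separated Hoechst high-intensity objects from normal cells, divided normal cells by nuclear state (healthy, pyknosed, fragmented) and divided pyknosed cells into mitotic or apoptotic.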
structure (smiles),measurement,setting,value
CN([C@@H](Cc1ccc(OS(=O)(=O)c2cccc3cnccc23)cc1)C(=O)N1CCN(c2ccccc2)CC1)S(=O)(=O)c1cccc2cnccc12,Population Apoptotic (%),"12 h, replicate 1",54% and 75%
same,Population Fragmented Nuclei (%),"12 h, replicate 1",29%
same,Population Healthy Nuclei (%),"12 h, replicate 1",56% and 53%
same,Population Hoechst High Intensity Objects (%),"12 h, replicate 1",8% and 14%
same,Population Membrane Permeable-Phenotype (%),"12 h, replicate 1",45%
same,Population Mitotic Cells (%),"12 h, replicate 1",45% and 25%
same,Population Normal (%),"12 h, replicate 1",91% and 85%
same,Population Pyknosed Nuclei (%),"12 h, replicate 1",13% and 17%
same,Population Tubulin-Different-Phenotype (%),"12 h, replicate 1",57% and 69%
same,Total Cell Count,"12 h, replicate 1",348 and 189
same,Population Apoptotic (%),"12 h, replicate 2",50% and 80%
same,Population Fragmented Nuclei (%),"12 h, replicate 2",53% and 70%
same,Population Healthy Nuclei (%),"12 h, replicate 2",39% and 14%
same,Population Hoechst High Intensity Objects (%),"12 h, replicate 2",30% and 41%
same,Population Mitochondria Different-Phenotype (%),"12 h, replicate 2",39% and 60%
same,Population Mitotic Cells (%),"12 h, replicate 2",50% and 20%
same,Population Normal (%),"12 h, replicate 2",69% and 58%
same,Population Pyknosed Nuclei (%),"12 h, replicate 2",6% and 14%
same,Population Tubulin-Different-Phenotype (%),"12 h, replicate 2",82% and 80%
same,Total Cell Count,"12 h, replicate 2",84 and 58
same,Population Apoptotic (%),"24 h, replicate 1",66% and 59%
same,Population Fragmented Nuclei (%),"24 h, replicate 1",23% and 30%
same,Population Healthy Nuclei (%),"24 h, replicate 1",61% and 59%
same,Population Hoechst High Intensity Objects (%),"24 h, replicate 1",15% and 13%
same,Population Membrane Permeable-Phenotype (%),"24 h, replicate 1",30% and 21%
same,Population Mitotic Cells (%),"24 h, replicate 1",33% and 40%
same,Population Normal (%),"24 h, replicate 1",84% and 86%
same,Population Pyknosed Nuclei (%),"24 h, replicate 1",15% and 10%
same,Population Tubulin-Different-Phenotype (%),"24 h, replicate 1",70% and 47%
same,Total Cell Count,"24 h, replicate 1",184 and 365
same,Population Fragmented Nuclei (%),"24 h, replicate 2",76% and 52%
same,Population Healthy Nuclei (%),"24 h, replicate 2",14% and 38%
same,Population Hoechst High Intensity Objects (%),"24 h, replicate 2",33% and 25%
same,Population Membrane Permeable-Phenotype (%),"24 h, replicate 2",40% and 25%
same,Population Mitochondria Different-Phenotype (%),"24 h, replicate 2",40% and 33%
same,Population Normal (%),"24 h, replicate 2",66% and 74%
same,Population Pyknosed Nuclei (%),"24 h, replicate 2",8% and 9%
same,Population Tubulin-Different-Phenotype (%),"24 h, replicate 2",60% and 91%
same,Total Cell Count,"24 h, replicate 2",51 and 85
